Results collected from several papers.
Each line is one published result; the experiments were not run side by side.
Target: Serine/threonine-protein kinase Chk1 (CHEK1, Homo sapiens, UniProt O14757)
One construct used (O14757 1-476): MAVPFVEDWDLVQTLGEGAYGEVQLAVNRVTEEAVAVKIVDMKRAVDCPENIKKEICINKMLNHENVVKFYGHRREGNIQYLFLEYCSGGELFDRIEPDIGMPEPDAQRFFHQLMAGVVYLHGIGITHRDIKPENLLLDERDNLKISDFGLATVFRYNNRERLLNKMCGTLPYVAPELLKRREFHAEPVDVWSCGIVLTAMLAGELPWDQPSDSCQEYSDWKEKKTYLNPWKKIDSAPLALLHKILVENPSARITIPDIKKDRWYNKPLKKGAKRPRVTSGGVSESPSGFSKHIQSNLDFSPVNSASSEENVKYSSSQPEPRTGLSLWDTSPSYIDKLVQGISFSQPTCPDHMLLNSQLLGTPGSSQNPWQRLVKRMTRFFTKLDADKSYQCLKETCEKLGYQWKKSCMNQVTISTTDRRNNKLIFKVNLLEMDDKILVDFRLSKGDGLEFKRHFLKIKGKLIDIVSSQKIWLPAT

| SMILES | read-out | method | tested at | remaining binding |
| --- | --- | --- | --- | --- |
| FC(F)(F)Oc1cccc(-c2cnc3ccc(-c4ccncc4)nn23)c1 | cell-free assay | competition with immobilised ligand | 5 µM | 100% |
| CC(=O)Nc1c(C(C)=O)c(=O)n(C)c2nc(-c3ccc(Cl)cc3Cl)c(-c3ccc(Cl)cc3)cc12 | cell-free assay | competition with immobilised ligand | 1 µM | 100% |
| CN(c1nccc(-c2cnn3ncccc23)n1)C1CC1 | binding |  | 1 µM | 78% |
| Cc1nc(C2CCN(C(=O)c3ccc(OC(F)(F)F)cc3N)CC2)c2ncc(N3CCN(C)CC3)cc2n1 | cell-free assay | competition with immobilised ligand | 1 µM | 100% |
| COc1cnc(Nc2cccc(S(N)(=O)=O)c2)nc1N1CCN(c2ccccc2)C(=O)C1 | binding | competition with immobilised ligand | 1 µM | 100% |
| N#Cc1ccccc1CSc1nnc2c(n1)[nH]c1ccccc12 | binding | competition with immobilised ligand | 10 µM | 87% |
| Cc1cnn2ncc(-c3ccnc(N(C)C)n3)c2c1 | binding |  | 1 µM | 100% |
| CCc1ccccc1C(=O)Nc1n[nH]c2c(C)c(F)c(C3C(C#N)=C(C)N(C)C(C)=C3C#N)cc12 | cell-free assay | competition with immobilised ligand | 1 µM | 91% |
| CC(C)(C)c1ccc(-c2nc(CBr)nn2-c2cccc(O)c2)cc1 | cell-free assay | competition with immobilised ligand | 10 µM | 86% |
| O=C(c1ccc(Nc2nccc(-c3cc4ccccc4s3)n2)cc1)N1CCC(N2CCCC2)CC1 | binding | competition with immobilised ligand | 1 µM | 100% |
| O=C(Nc1c[nH]nc1C(=O)NC1CCNCC1)c1cc(F)cc(F)c1 | binding | competition with immobilised ligand | 1 µM | 100% |
| O=C(NCCCN1CCOCC1)c1ccc(Nc2ncc(Cl)c(-c3ccc(Cl)s3)n2)cc1 | binding | competition with immobilised ligand | 1 µM | 57% |
| COc1ccnn2ncc(-c3ccnc(N(C)C)n3)c12 | binding |  | 1 µM | 94% |
| CN(C)C(=O)Cn1cc(-c2nc([C@@](C)(c3ccc(-c4cnc(N)nc4)cc3)C3CC3)no2)cn1 | cell-free assay | competition with immobilised ligand | 1 µM | 85% |
| CN(C)c1ncc(F)c(-c2cnn3ncccc23)n1 | binding |  | 1 µM | 87% |
| C[C@@H]1CN(c2ccc3ncc(-c4ccc5[nH]nc(C6CC6)c5c4)n3n2)C[C@H](C)O1 | binding | competition with immobilised ligand | 50 nM | 91% |
| FC(F)(F)c1ccc2c(c1)nc(-c1cccnc1)n2C1CC1 | cell-free assay | competition with immobilised ligand | 1 µM | 100% |
| N[C@H]1CCN(c2nccc(-c3cnn4ncccc34)n2)C1 | binding |  | 1 µM | 100% |
| Cc1cc(-n2nc(Cc3cc(F)cc(C(F)(F)F)c3)nc2C)ccc1C(N)=O | cell-free assay | competition with immobilised ligand | 1 µM | 100% |
| O=C(c1ccc(Nc2ncc(Cl)c(-c3ccc(Cl)s3)n2)cc1)N1CCC(N2CCCC2)CC1 | binding | competition with immobilised ligand | 1 µM | 37% |
| c1cnn2ncc(-c3ccnc(N4CCC45COC5)n3)c2c1 | binding |  | 1 µM | 89% |
| CNC(=O)[C@@H]1CC[C@@H](n2c(-c3ccc4cnccc4c3)nc3ccc(C(=O)NCc4cccc(C(N)=O)c4)cc32)C1 | binding | competition with immobilised ligand | 1 µM | 100% |
| Cc1cc(C)c(-n2ccn3nc(-c4cccnc4)cc23)cc1NC(=O)c1cc(C#N)cc(S(F)(F)(F)(F)F)c1 | cell-free assay | competition with immobilised ligand | 0.1 µM | 86% |
| C[C@H]1CCN(c2nccc(-c3cnn4ncccc34)n2)C1 | binding |  | 1 µM | 76% |
